Test results from PubChem BioAssay AID602159 (Southern Research Specialized Biocontainment Screening …, 2011).

Tested on: HEp-2 RSV CPE, time of addition, CellTiter-Glo viability
Experiment: RSV inhibitor time-of-addition profiling, late-stage follow-up, mechanism study for RSV inhibitor project, cell-based, set 2 (AID 602159)
Conditions: at 25 µM, stronger effect = higher value
Method in brief: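 Assay system: RSV-infected HEp-2 cells; Probe or stimulus: RSV Long strain infection at MOI 0.12; Compound dosing: single 25 µM compound dose, 0.5% DMSO final; Incubation: addition -1 to 24 h post-infection, 6-day 37 °C incubation; Technique: CellTiter-Glo luminescence; Evaluation: % cell viability per addition time.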

[1] = measured here: added 1 h before infection
[2] = measured here: added 1 h post infection
[3] = measured here: added 12 h post infection
[4] = measured here: added 24 h post infection

SMILES	viability (added 21 h post infection)	viability (added at infection)	viability [1]	viability [2]	viability [3]	viability [4]
CN(C)c1ccc(Cn2c(=O)n(Cc3ccc(C(=O)NCC4COC4)cc3)c(=O)c3ccccc32)cc1	96.4%	91.3%	90.1%	91.6%	73.2%	78.7%
COCCCNC(=O)c1ccc(Cn2c(=O)c3ccccc3n(Cc3ccc(C(C)C)cc3)c2=O)cc1	38.8%	44%	49.5%	42.9%	43.8%	31.1%
COCCCNC(=O)c1ccc(Cn2c(=O)c3ccccc3n(Cc3ccc([N+](=O)[O-])cc3)c2=O)cc1	80.1%	72.1%	52.3%	70.2%	81.9%	68%
